Source: article PMC4059259 (Journal of Medicinal Chemistry, 2014)
Entries after “also recorded” stand apart in the source; their conditions may differ. Values belong to the molecule of their own block, whether it stands above or below them.

Columns and labels:
[1] = tested on: early liver stage parasites; conditions: cited from earlier work
[2] = target: T1, PfAtg8-PfAtg3 interaction (Plasmodium falciparum, UniProt Q8IJK2, C119S/C122S/C32I); test: MMV SPR competition assay; assay type: binding, P. falciparum; conditions: read-out: inhibition of the PfAtg8-PfAtg3 interaction in primary SPR screen
T1 sequence (Q8IJK2 1-124 C32I/C119S/C122S): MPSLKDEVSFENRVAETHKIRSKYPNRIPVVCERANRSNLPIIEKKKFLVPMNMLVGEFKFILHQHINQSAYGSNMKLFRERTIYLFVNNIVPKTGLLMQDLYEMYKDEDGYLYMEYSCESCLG
T1 sequence (C0H519 1-313 partner): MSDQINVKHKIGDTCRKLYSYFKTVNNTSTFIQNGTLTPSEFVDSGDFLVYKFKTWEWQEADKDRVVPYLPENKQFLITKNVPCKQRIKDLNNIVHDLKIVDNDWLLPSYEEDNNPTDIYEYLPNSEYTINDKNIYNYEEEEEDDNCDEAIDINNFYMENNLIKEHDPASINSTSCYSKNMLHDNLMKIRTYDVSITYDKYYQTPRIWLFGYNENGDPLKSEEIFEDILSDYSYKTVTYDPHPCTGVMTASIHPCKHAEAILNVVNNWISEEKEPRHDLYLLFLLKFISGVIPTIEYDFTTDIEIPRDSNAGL
Method in brief: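 MBP-PfAtg3 immobilized on a CM5 chip, with MBP on the reference flowcell. Test compound (final 5 μM) or DMSO was mixed with 300 nM His6-PfAtg8CM in PBS pH 7.4 with 0.01% P20, final DMSO 3%, and injected. Binding read as SPR response versus DMSO control. Surface regenerated with 2 M MgCl2 between injections.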

[3] = target: T2, PfAtg8^CM (Plasmodium falciparum, UniProt Q8IJK2, C119S/C122S/C32I); test: Direct binding of 1 to immobilized PfAtg8^CM by SPR; set-up: species or system P. falciparum
T2 sequence (Q8IJK2 1-124 C32I/C119S/C122S): T1 sequence (Q8IJK2 1-124 C32I/C119S/C122S)
Method in brief: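 SPR direct binding: His12-PfAtg8CM captured on a nickel-preconditioned NTA chip to 3000 RU. Two-fold dilution series of test compound (top 75 μM) injected at 40 μL/min in PBS pH 7.4 with 0.01% P20 and 3% DMSO. Double referencing with interspersed blanks; DMSO calibration curve; binding constants fitted.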

[4] = tested on: P. falciparum 3D7; test: SYBR green I growth inhibition assay, blood stage; assay type: cell-based; conditions: Plasmodium falciparum, 3D7, read-out: IC50 in a third experiment
[5] = tested on: HC-04 cells; test: Viability of HC-04 cells; assay type: cell-based, human; conditions: 30 μM
[6] = tested on: P. falciparum 3D7-GFP liver stage; test: In vitro infection of human hepatocytes; assay type: cell-based; conditions: for decrease in proportion of hepatocytes infected with P. falciparum 3D7-GFP (GFP+/PI−): 72 h post infection
[7] = tested on: PfAtg8; test: Immunoblot analysis of PfAtg8 in P. falciparum blood stage; assay type: cell-based; conditions: for delipidation of PfAtg8 (immunoblot): 6 hours
[8] = tested on: P. falciparum blood stage; test: Parasite morphology in blood smears; assay type: cell-based; conditions: treatment concentration and duration used in the study (50 μM, 5 h)
Method in brief: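 Asynchronous FCR3 blood-stage culture (25% parasitemia; 37 °C, 2% hematocrit, RPMI with 10% human serum, 3% CO2/5% O2) washed in serum-free starvation medium. Resuspended in complete medium with 50 μM test compound or DMSO, or in starvation medium with DMSO, for 5 h. Morphology viewed by light microscopy at 100× at harvest.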

[9] = tested on: Plasmodium yoelii liver stage cultures; conditions: screening concentration 10 μM; ref PubChem AID: 602118 and 602156, 18, 19; cited from earlier work
[10] = tested on: human cell lines; conditions: ref PubChem AID: 660872, 685525, and 449705; cited from earlier work
[11] = target: T3, PfAtg3 (Plasmodium falciparum, UniProt C0H519); test: Direct binding of protein to immobilized 8 by SPR; set-up: species or system P. falciparum; conditions: data not shown
T3 sequence (C0H519 1-313): T1 sequence (C0H519 1-313 partner)
Method in brief: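 Test compound captured on a neutravidin-coated SPR flowcell (130 RUs), with a control ligand on the reference flowcell (150 RUs). His6-PfAtg3 injected in duplicate in 10 mM HEPES pH 7.5, 150 mM NaCl, 0.05% P20. Regeneration after each cycle with 20 mM HEPES pH 7.4, 1% w/v SDS.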

Compound: Cn1cnc(N)c2ncnc1-2 [3-methyladenine]
effect on conversion of parasite into trophozoite form [1]: delay conversion of the parasite into its trophozoite form

Compound: Cc1ccc(Nc2nc(-c3ccccn3)cs2)cc1 [Compound 1, N-(4-methylphenyl)-4-pyridin-2-yl-1,3-thiazol-2-amine]
inhibition at 5 µM [2]: ≥ 25%
direct binding to PfAtg8^CM (SPR response) [3]: dose-dependent increase in SPR response; also recorded: directly binds to PfAtg8
IC50 [4]: 3.3 µM
cell death in HC-04 cells [5]: did not observe cell death
intensity of GFP fluorescence in infected hepatocytes ([6]; 3 μM and 30 μM): dose-dependent reduction
decrease in proportion of hepatocytes infected with P. falciparum 3D7-GFP (GFP+/PI−) ([6]; 3 μM): but not with 3 μM
decrease in proportion of hepatocytes infected with P. falciparum 3D7-GFP (GFP+/PI−) ([6]; 30 μM): ~50%
delipidation of PfAtg8 (immunoblot) ([7]; 12.5 μM): dose-dependent increase in delipidation of PfAtg8
delipidation of PfAtg8 (immunoblot) ([7]; 25 μM): unlipidated PfAtg8 is the predominant species
PfAtg8 protein levels (immunoblot) ([7]; 50 μM (cytocidal, high levels), 5 h, FCR3): drastic increase in PfAtg8 protein levels
parasite morphology [8]: parasite morphology appeared normal
inhibition of P. yoelii liver stage [9]: ≤ 50%
reported cytotoxicity in human cell lines [10]: much lower than that of compounds 2 or 3

Compound: CSc1ccccc1C(=O)Nc1nc(-c2ccccn2)cs1 [Compound 2, 2-methylsulfanyl-N-(4-pyridin-2-yl-1,3-thiazol-2-yl)benzamide]
inhibition at 5 µM [2]: ≥ 25%

Compound: O=C(Nc1nc(-c2ccccn2)cs1)c1ccccc1Br [Compound 3, 2-bromo-N-(4-pyridin-2-yl-1,3-thiazol-2-yl)benzamide]
inhibition at 5 µM [2]: ≥ 25%

Compound: Cc1ccc(-c2cc3c(SCC(=O)Nc4cc(C(F)(F)F)ccc4Cl)nccn3n2)cc1 [Compound 4, N-[2-chloro-5-(trifluoromethyl)phenyl]-2-[2-(4-methylphenyl)pyrazolo[1,5-a]pyrazin-4-yl]sulfanylacetamide]
inhibition at 5 µM [2]: ≥ 25%

Compound: CN(C)c1ccc(N2C(N)=NC(N)=NC2(C)C)cc1 [Compound 5, 1-[4-(dimethylamino)phenyl]-6,6-dimethyl-1,3,5-triazine-2,4-diamine]
inhibition at 5 µM [2]: ≥ 25%

Compound: Brc1ccc(Nc2nc3ccccc3nc2Nc2ccc(Br)cc2)cc1 [Compound 6, 2-N,3-N-bis(4-bromophenyl)quinoxaline-2,3-diamine]
inhibition at 5 µM [2]: ≥ 25%

binding of recombinant PfAtg3 to immobilized 8 [11]: did not bind
Compound: O=C(CCCC[C@H]1SC[C@H]2NC(=O)N[C@H]21)NCCCCCC(=O)NNCc1ccc(C(=O)Nc2nc(-c3ccccn3)cs2)cc1 [Compound 8, 4-[[2-[6-[5-[(3aR,4R,6aS)-2-Oxo-1,3,3a,4,6,6a-hexahydrothieno[3,4-d]imidazol-4-yl]pentanoylamino]hexanoyl]hydrazinyl]methyl]-N-(4-pyridin-2-yl-1,3-thiazol-2-yl)benzamide]
